Measured values taken from ChEMBL document CHEMBL4842351, “Synthesis and evaluation of novel and potent protease activated receptor 4 (PAR4) antagonists based on a quinazolin-4(3H)-one scaffold” (Eur J Med Chem, 2021).
Calls of active or inactive are those of the source. The rule behind the calls is not given here.

What was measured:
[1] = Metabolic stability in mouse liver microsomes assessed as half life incubated for 60 mins by LC-MS/MS analysis; assay type: ADME, Microsome
How it was run: (§1)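 Human, rat or mouse liver microsomes in potassium phosphate buffer at pH ~7.4, warmed to 37 °C with compound (DMSO stock diluted in acetonitrile). Reaction started with NADPH; no-NADPH negative controls. Aliquots taken at 0 and 60 min, quenched in ice-cold acetonitrile with internal standard, and parent measured by LC/MS/MS. t1/2 = 0.693/k from ln concentration vs time; CLint derived from t1/2. Triplicate; mean ± SD.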

[2] = Metabolic stability in rat liver microsomes assessed as half life incubated for 60 mins by LC-MS/MS analysis; assay type: ADME, Microsome; how it was run: as §1
[3] = Cytotoxicity against HEK293T cells assessed as cell viability at 10 uM incubated for 48 hrs by CCK-8 assay; assay type: cell-based, HEK-293T; settings: human, read-out: Activity
How it was run: (§2)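 HEK293 cells in exponential growth, 4000/well, left to adhere overnight, then exposed to three compound concentrations for 48 h. Equal-volume DMSO served as control. CCK-8 added for 2 h at 37 °C in the dark, absorbance read at 450 nm. Viability = OD sample/OD control × 100; mean ± SD, n=3.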

[4] = Metabolic stability in mouse liver microsomes assessed as intrinsic clearance incubated for 60 mins by LC-MS/MS analysis; assay type: ADME, Microsome; settings: 1 h; how it was run: as §1
Platelet [5] = assay: Antiplatelet activity against ADP-induced human platelet aggregation in platelet in platelet rich plasma assessed as inhibition of platelet aggregation at 10 uM by photo-turbidimetry method; assay type: functional, cell-based
How it was run: (§3)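 Human PRP prepared as for the aggregation assay and adjusted to 3×10⁸/mL. Compound preincubated for 5 min at 37 °C, then aggregation triggered by AYPGKF, SFLLRN, collagen, ADP or U46619. Maximum percent inhibition taken from 5 min light-transmittance traces. Mean ± SD, n=3.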

[6] = Cytotoxicity against HEK293T cells assessed as cell viability at 1 uM incubated for 48 hrs by CCK-8 assay; assay type: cell-based, HEK-293T; settings: human, read-out: Activity; how it was run: as §2
[7] = target: T1, Proteinase-activated receptor 2 (Homo sapiens, UniProt P55085); assay: Antagonist activity at human PAR2 expressed in Ga15-HEK293 cells assessed as reduction in PAR2 AP 2-furoyl-LIGRLO-NH2-induced cytosolic calcium incubated for 24 hrs by FLIPR - calcium mobilization assay; assay type: functional, cell-based
T1 sequence (P55085 whole entry): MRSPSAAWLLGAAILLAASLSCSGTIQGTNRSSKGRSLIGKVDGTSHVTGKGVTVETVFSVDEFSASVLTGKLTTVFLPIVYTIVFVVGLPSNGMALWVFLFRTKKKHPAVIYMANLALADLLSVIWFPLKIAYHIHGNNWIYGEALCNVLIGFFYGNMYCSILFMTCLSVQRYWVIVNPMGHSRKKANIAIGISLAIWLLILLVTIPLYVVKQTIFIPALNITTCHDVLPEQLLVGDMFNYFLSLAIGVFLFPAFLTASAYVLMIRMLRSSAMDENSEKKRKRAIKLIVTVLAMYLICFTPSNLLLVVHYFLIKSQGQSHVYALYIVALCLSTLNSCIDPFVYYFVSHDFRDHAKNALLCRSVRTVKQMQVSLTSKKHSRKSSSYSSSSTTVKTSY
How it was run: (§4)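 HEK293/Gα15 cells stably expressing human PAR1, PAR2 or PAR4, seeded at 45,000 cells/well and grown for 24 h at 37 °C, 5% CO₂. Cells loaded with calcium dye for 60 min at 37 °C in the dark. Compounds diluted from DMSO in HBSS and preincubated in the dark at room temperature. Agonists: SFFLRR (PAR1), 2-furoyl-LIGRLO-NH₂ (PAR2), AYPGKF-NH₂ (PAR4). Fluorescence read on FLIPR; 10-point half-log curves; mean of ≥2 determinations.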

[8] = Metabolic stability in human liver microsomes assessed as intrinsic clearance incubated for 60 mins by LC-MS/MS analysis; assay type: ADME, Microsome; settings: 1 h
Platelet [9] = assay: Antiplatelet activity against U46619-induced human platelet aggregation in platelet in platelet rich plasma assessed as inhibition of platelet aggregation at 10 uM by photo-turbidimetry method; assay type: functional, cell-based; how it was run: as §3
[10] = target: T2, Proteinase-activated receptor 4 (Homo sapiens, UniProt Q96RI0); assay: Antagonist activity at human PAR4 expressed in Ga15-HEK293 cells assessed as reduction in PAR4 AP AYPGKF-NH2-induced cytosolic calcium incubated for 24 hrs by FLIPR - calcium mobilization assay; assay type: functional, cell-based; how it was run: as §4
T2 sequence (Q96RI0 whole entry): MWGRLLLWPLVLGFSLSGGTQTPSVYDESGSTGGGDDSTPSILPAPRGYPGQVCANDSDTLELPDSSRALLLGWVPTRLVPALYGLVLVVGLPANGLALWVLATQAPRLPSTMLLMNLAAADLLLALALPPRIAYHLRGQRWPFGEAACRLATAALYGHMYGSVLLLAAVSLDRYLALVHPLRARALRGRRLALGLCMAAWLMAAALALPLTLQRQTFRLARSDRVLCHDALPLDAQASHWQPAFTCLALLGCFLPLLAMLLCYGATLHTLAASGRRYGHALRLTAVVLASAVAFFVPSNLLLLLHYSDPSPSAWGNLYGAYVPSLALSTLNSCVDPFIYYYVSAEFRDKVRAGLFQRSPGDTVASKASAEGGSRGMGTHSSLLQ

[11] = Metabolic stability in human liver microsomes assessed as half life incubated for 60 mins by LC-MS/MS analysis; assay type: ADME, Microsome
Platelet [12] = assay: Antiplatelet activity against AYPGKF-NH2-induced human platelet in platelet rich plasma assessed as inhibition of platelet aggregation at 10 uM by photo-turbidimetry method; assay type: functional, cell-based; how it was run: as §3
Platelet [13] = assay: Antiplatelet activity against SFLLRN-NH2-induced human platelet in platelet rich plasma assessed as inhibition of platelet aggregation at 10 uM by photo-turbidimetry method; assay type: functional, cell-based; how it was run: as §3
Platelet [14] = assay: Antiplatelet activity against collagen-induced human platelet aggregation in platelet in platelet rich plasma assessed as inhibition of platelet aggregation at 10 uM by photo-turbidimetry method; assay type: functional, cell-based; how it was run: as §3
[15] = target: T3, Proteinase-activated receptor 1 (Homo sapiens, UniProt P25116); assay: Antagonist activity at human PAR1 expressed in Ga15-HEK293 cells assessed as reduction in PAR1 AP SFFLRR-NH2-induced cytosolic calcium incubated for 24 hrs by FLIPR - calcium mobilization assay; assay type: functional, cell-based; how it was run: as §4
T3 sequence (P25116 whole entry): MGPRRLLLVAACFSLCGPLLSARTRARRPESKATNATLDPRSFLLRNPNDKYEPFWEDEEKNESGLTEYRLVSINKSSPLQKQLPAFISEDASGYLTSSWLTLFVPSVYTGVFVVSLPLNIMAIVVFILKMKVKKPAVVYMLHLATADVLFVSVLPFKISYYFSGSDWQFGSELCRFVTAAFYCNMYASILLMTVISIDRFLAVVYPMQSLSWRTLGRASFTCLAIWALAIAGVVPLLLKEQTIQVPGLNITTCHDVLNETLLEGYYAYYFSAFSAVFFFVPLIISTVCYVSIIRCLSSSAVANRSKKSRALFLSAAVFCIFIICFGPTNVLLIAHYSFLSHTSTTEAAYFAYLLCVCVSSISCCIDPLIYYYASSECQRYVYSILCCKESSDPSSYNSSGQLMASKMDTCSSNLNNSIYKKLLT

[16] = Metabolic stability in rat liver microsomes assessed as intrinsic clearance incubated for 60 mins by LC-MS/MS analysis; assay type: ADME, Microsome; settings: 1 h; how it was run: as §1
[17] = Cytotoxicity against HEK293T cells assessed as cell viability at 20 uM incubated for 48 hrs by CCK-8 assay; assay type: cell-based, HEK-293T; settings: human, read-out: Activity; how it was run: as §2

COc1cc(Cl)c2nc(-c3cc(C)cc4c(=O)n(C)cnc34)sc2c1
half-life [1]: 282 min | half-life [2]: 31.9 min | viability at 48 h, 10 µM [3]: 73.7% | CLH [4]: 19.3 mL/min/g | Activity (Platelet [5]): inactive | viability at 48 h, 1 µM [6]: 91.3% | IC50 [7]: > 1000 nM | CLH [8]: 36.6 mL/min/g | Activity (Platelet [9]): inactive | IC50 [10]: 0.53 nM | half-life [11]: 42.6 min | Activity (Platelet [12]): Active | Activity (Platelet [13]): inactive | Activity (Platelet [14]): inactive | IC50 [15]: > 3160 nM | CLH [16]: 78.1 mL/min/g | viability at 48 h, 20 µM [17]: 59.3%
